Reference: ChEMBL document CHEMBL2384943, “New Peptide-based antimicrobials for tackling drug resistance in bacteria: single-cell fluorescence imaging” (ACS Med Chem Lett, 2013)
≈ marks a conversion by molar mass, not a printed value. *1 amine or outer side, *2 acyl side, *3 side chain or, on linkers, in order; H or OH if unused. Where a SMILES comes first, the peptide text is derived from it. The star is where a group is joined. X1 = c1ccc(CN(Cc2ccccc2)Cc2cccc(N*)c2)cc1; X2 = c1ccc(CN(Cc2ccccn2)Cc2cccc(N*)n2)nc1; Glutaryl = O=C(CCCC(=O)[*:2])[*:1]; OBn = c1ccc(CO*)cc1

Legend:
Klebsiella aerogenes [1] = assay: Antibacterial activity against tolC-deficient Enterobacter aerogenes EA298 assessed as growth inhibition after 18 hrs by two-fold serial dilution method; format: functional; details: EA298, 18 h
How it was run: (§1)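 Strains were routinely grown at 37 °C in LB broth or on LB agar, with kanamycin 50 μg·mL–1 added for AG100A and EA298 (EA298 is the tolC derivative of clinical MDR isolate EA289). MICs were read in Mueller Hinton broth with 2-fold serial dilutions, using an inoculum of 2 × 10^5 cfu per 200 μL, scored after 18 h at 37 °C. Ciprofloxacin and fleroxacin served as reference antibiotics.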

Escherichia coli [2] = assay: Antibacterial activity against acrAB-deficient Escherichia coli AG100A assessed as growth inhibition after 18 hrs by two-fold serial dilution method; format: functional; how it was run: as §1
Escherichia coli [3] = assay: Antibacterial activity against wild type Escherichia coli AG100 assessed as growth inhibition after 18 hrs by two-fold serial dilution method; format: functional; details: AG100, 18 h; how it was run: as §1
Klebsiella aerogenes [4] = assay: Antibacterial activity against multidrug-resistant Enterobacter aerogenes EA289 overexpressing AcrAB-tolC assessed as growth inhibition after 18 hrs by two-fold serial dilution method; format: functional; details: EA289, 18 h
How it was run: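 Inoculum 2 × 10^5 cfu in Mueller Hinton broth with 2-fold serial compound dilutions. MIC was scored after 18 h at 37 °C. Ciprofloxacin and fleroxacin served as internal reference antibiotics. Strains were routinely grown at 37 °C in LB.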

Klebsiella aerogenes [5] = assay: Drug uptake in multidrug-resistant Enterobacter aerogenes EA289 overexpressing AcrAB-tolC at 123 uM after 15 to 60 mins by DUV microspectrofluorimetric analysis; format: ADME, organism-based; details: in vivo

N=C(N)NCCC[C@H](NC(=O)[C@H](Cc1c[nH]c2ccccc12)NC(=O)CCCC(=O)Nc1cccc(CN(Cc2ccccn2)Cc2ccccn2)n1)C(=O)N[C@@H](Cc1c[nH]c2ccccc12)C(=O)N[C@@H](CCCNC(=N)N)C(=O)N[C@@H](Cc1c[nH]c2ccccc12)C(=O)N[C@@H](CCCNC(=N)N)C(=O)OCc1ccccc1 ({X2-Glutaryl}-WRWRWR-OBn)
MIC (Klebsiella aerogenes [1]): 8 µM (≈ 12.3 µg/mL) | MIC (Escherichia coli [2]): 8 µM (≈ 12.3 µg/mL) | MIC (Escherichia coli [3]): 8 µM (≈ 12.3 µg/mL) | MIC (Klebsiella aerogenes [4]): 16 µM (≈ 24.6 µg/mL)

N=C(N)NCCC[C@H](NC(=O)CCCC(=O)Nc1cccc(CN(Cc2ccccn2)Cc2ccccn2)n1)C(=O)N[C@@H](Cc1c[nH]c2ccccc12)C(=O)N[C@@H](CCCNC(=N)N)C(=O)N[C@@H](Cc1c[nH]c2ccccc12)C(=O)N[C@@H](CCCNC(=N)N)C(=O)N[C@@H](Cc1c[nH]c2ccccc12)C(=O)OCc1ccccc1 ({X2-Glutaryl}-RWRWRW-OBn)
MIC (Klebsiella aerogenes [1]): 8 µM (≈ 12.3 µg/mL) | MIC (Escherichia coli [2]): 8 µM (≈ 12.3 µg/mL) | MIC (Escherichia coli [3]): 8 µM (≈ 12.3 µg/mL) | MIC (Klebsiella aerogenes [4]): 16 µM (≈ 24.6 µg/mL)

N=C(N)NCCC[C@H](NC(=O)CCCC(=O)Nc1cccc(CN(Cc2ccccn2)Cc2ccccn2)n1)C(=O)N[C@@H](Cc1c[nH]c2ccccc12)C(=O)N[C@@H](CCCNC(=N)N)C(=O)N[C@@H](Cc1c[nH]c2ccccc12)C(=O)OCc1ccccc1 ({X2-Glutaryl}-RWRW-OBn)
MIC (Klebsiella aerogenes [1]): 8 µM (≈ 9.56 µg/mL) | MIC (Escherichia coli [2]): 8 µM (≈ 9.56 µg/mL) | MIC (Escherichia coli [3]): 32 µM (≈ 38.2 µg/mL) | MIC (Klebsiella aerogenes [4]): 16 µM (≈ 19.1 µg/mL)

CN(C)c1cccc2c(S(=O)(=O)NCCCC[C@@H](NC(=O)CCCC(=O)Nc3cccc(CN(Cc4ccccc4)Cc4ccccc4)c3)C(=O)N[C@@H](CCCNC(=N)N)C(=O)N[C@@H](Cc3c[nH]c4ccccc34)C(=O)N[C@@H](CCCNC(=N)N)C(=O)N[C@@H](Cc3c[nH]c4ccccc34)C(=O)OCc3ccccc3)cccc12
Drug uptake (Klebsiella aerogenes [5]): Active

CN1CCN(c2c(F)cc3c(=O)c(C(=O)O)cn(CCF)c3c2F)CC1 [FLEROXACIN]
MIC (Klebsiella aerogenes [1]): 16 µM (≈ 5.91 µg/mL) | MIC (Escherichia coli [2]): 0.125 µM (≈ 0.0462 µg/mL) | MIC (Escherichia coli [3]): 0.5 µM (≈ 0.185 µg/mL) | MIC (Klebsiella aerogenes [4]): > 128 µM

N=C(N)NCCC[C@H](NC(=O)[C@H](Cc1c[nH]c2ccccc12)NC(=O)CCCC(=O)Nc1cccc(CN(Cc2ccccn2)Cc2ccccn2)n1)C(=O)N[C@@H](Cc1c[nH]c2ccccc12)C(=O)N[C@@H](CCCNC(=N)N)C(=O)OCc1ccccc1 ({X2-Glutaryl}-WRWR-OBn)
MIC (Klebsiella aerogenes [1]): 4 µM (≈ 4.78 µg/mL) | MIC (Escherichia coli [2]): 8 µM (≈ 9.56 µg/mL) | MIC (Escherichia coli [3]): 16 µM (≈ 19.1 µg/mL) | MIC (Klebsiella aerogenes [4]): 8 µM (≈ 9.56 µg/mL)

O=C(O)c1cn(C2CC2)c2cc(N3CCNCC3)c(F)cc2c1=O [CIPROFLOXACIN]
MIC (Klebsiella aerogenes [1]): 8 µM (≈ 2.65 µg/mL) | MIC (Escherichia coli [2]): 0.03 µM (≈ 0.00994 µg/mL) | MIC (Escherichia coli [3]): 0.125 µM (≈ 0.0414 µg/mL) | MIC (Klebsiella aerogenes [4]): 64 µM (≈ 21.2 µg/mL)

CC(=O)N[C@@H](CCCNC(=N)N)C(=O)N[C@@H](Cc1c[nH]c2ccccc12)C(=O)N[C@@H](CCCNC(=N)N)C(=O)N[C@@H](Cc1c[nH]c2ccccc12)C(=O)OCc1ccccc1 (Ac-RWRW-OBn)
MIC (Klebsiella aerogenes [1]): 64 µM (≈ 53.4 µg/mL) | MIC (Escherichia coli [2]): 16 µM (≈ 13.4 µg/mL) | MIC (Escherichia coli [3]): 64 µM (≈ 53.4 µg/mL) | MIC (Klebsiella aerogenes [4]): > 128 µM

N=C(N)NCCC[C@H](NC(=O)CCCC(=O)Nc1cccc(CN(Cc2ccccc2)Cc2ccccc2)c1)C(=O)N[C@@H](Cc1c[nH]c2ccccc12)C(=O)N[C@@H](CCCNC(=N)N)C(=O)N[C@@H](Cc1c[nH]c2ccccc12)C(=O)OCc1ccccc1 ({X1-Glutaryl}-RWRW-OBn)
MIC (Klebsiella aerogenes [1]): 64 µM (≈ 76.3 µg/mL) | MIC (Escherichia coli [2]): 64 µM (≈ 76.3 µg/mL) | MIC (Escherichia coli [3]): 64 µM (≈ 76.3 µg/mL) | MIC (Klebsiella aerogenes [4]): 64 µM (≈ 76.3 µg/mL)

CCCCC[C@H](CC(=O)NO)C(=O)N[C@H](C(=O)N1CCC[C@H]1CO)C(C)C [ACTINONIN]
MIC (Klebsiella aerogenes [1]): 32 µM (≈ 12.3 µg/mL) | MIC (Escherichia coli [2]): 2 µM (≈ 0.771 µg/mL) | MIC (Escherichia coli [3]): > 128 µM | MIC (Klebsiella aerogenes [4]): > 128 µM
